The subject of one test is A549. As to the kind of experiment: Antiproliferative activity against human A549 cells assessed as reduction in cell viability by MTT assay. It is filed as functional, cell-based. (In general: Formazan colour is commonly taken as a measure of viable cells.)
Another test relates to PC-3. Kind of test: Antiproliferative activity against human PC3 cells assessed as reduction in cell viability by MTT assay. The test is classed as functional, cell-based.
Test [1] relates to HCT-116. As to the kind of experiment: Antiproliferative activity against human HCT116 cells assessed as reduction in cell viability by MTT assay. The test is classed as functional, cell-based.
The test system of test [2] is HCT-116. Kind of test: Induction of cell cycle arrest in human HCT116 cells assessed as S phase at 0.33 uM incubated for 24 hrs by annexin V and propidium iodide staining based flow cytometry analysis (reference value: 16.08 %). The test is classed as functional. The method in brief: (§1)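 HCT116 cells treated 24 h at 0.33, 1.0 or 9.0 µM alongside a non-treated control. Cells were fixed, stained with Annexin-V and propidium iodide, and DNA content was measured by flow cytometry. Percentages of cells in G1, S and G2 phases were quantified.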

Test [3] has as its system HCT-116. Kind of test: Induction of cell cycle arrest in human HCT116 cells assessed as S phase at 1 uM incubated for 24 hrs by annexin V and propidium iodide staining based flow cytometry analysis (reference value: 16.08 %). The test is classed as functional. The method in brief: as §1
Test [4] concerns HCT-116. Kind of test: Induction of apoptosis in human HCT116 cells assessed as early apoptotic cells at 3 uM incubated for 24 hrs by annexin V FITC and propidium iodide staining based flow cytometry analysis (reference value: 7.9 %). The test is classed as functional. On the technique in general: Flow cytometry measures light scatter and fluorescence of single cells or particles in a stream.

The test system of test [5] is HCT-116. Kind of test: Induction of cell cycle arrest in human HCT116 cells assessed as G2 phase at 1 uM incubated for 24 hrs by annexin V and propidium iodide staining based flow cytometry analysis (reference value: 22.11 %). It is filed as functional. The procedure, abridged: as §1
Test [6] deals with HCT-116. Kind of test: Induction of apoptosis in human HCT116 cells assessed as necrotic cells at 3 uM incubated for 24 hrs by annexin V FITC and propidium iodide staining based flow cytometry analysis (reference value: 0.2 %). It is filed as functional.
In test [7] the test system is HCT-116. As to the kind of experiment: Induction of apoptosis in human HCT116 cells assessed as late apoptotic cells at 3 uM incubated for 24 hrs by annexin V FITC and propidium iodide staining based flow cytometry analysis (reference value: 11 %). The test is classed as functional.
Test [8] has as its system HCT-116. As to the kind of experiment: Induction of cell cycle arrest in human HCT116 cells assessed as S phase at 9 uM incubated for 24 hrs by annexin V and propidium iodide staining based flow cytometry analysis (reference value: 16.08 %). It is filed as functional. The method in brief: as §1
Test [9] relates to HCT-116. As to the kind of experiment: Induction of apoptosis in human HCT116 cells assessed as necrotic cells at 1 uM incubated for 24 hrs by annexin V FITC and propidium iodide staining based flow cytometry analysis (reference value: 0.2 %). The test is classed as functional.
In test [10] the test system is HCT-116. As to the kind of experiment: Inhibition of cell migration in human HCT116 cells assessed as inhibition of wound healing rate measured upto 48 hrs by phase contrast microscopy. The test is classed as functional, cell-based. The method in brief: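 Wound-healing scratch assay in HCT116 monolayers treated at 0.3 and 3 µM versus blank control. Phase-contrast images were taken at 0, 24 and 48 h, and the wound-healing rate was assessed.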

For test [11], the system named is HCT-116. Kind of test: Induction of apoptosis in human HCT116 cells assessed as early apoptotic cells at 9 uM incubated for 24 hrs by annexin V FITC and propidium iodide staining based flow cytometry analysis (reference value: 7.9 %). The test is classed as functional.
The subject of test [12] is HCT-116. Kind of test: Induction of apoptosis in human HCT116 cells assessed as viable cells at 9 uM incubated for 24 hrs by annexin V FITC and propidium iodide staining based flow cytometry analysis (reference value: 80.9 %). The test is classed as functional. Conditions: HCT-116, 24 h, read-out: Activity.
The test system of test [13] is HCT-116. Kind of test: Induction of cell cycle arrest in human HCT116 cells assessed as G1 phase at 9 uM incubated for 24 hrs by annexin V and propidium iodide staining based flow cytometry analysis (reference value: 61.81 %). The test is classed as functional. The procedure, abridged:
as §1

Test [14] has as its system HCT-116. Kind of test: Induction of apoptosis in human HCT116 cells incubated for 24 hrs by annexin V FITC and propidium iodide staining based flow cytometry analysis. It is filed as functional, cell-based.
In test [15] the test system is HCT-116. As to the kind of experiment: Induction of apoptosis in human HCT116 cells assessed as early apoptotic cells at 1 uM incubated for 24 hrs by annexin V FITC and propidium iodide staining based flow cytometry analysis (reference value: 7.9%). It is filed as functional.
Test [16] concerns HCT-116. As to the kind of experiment: Induction of apoptosis in human HCT116 cells assessed as viable cells at 3 uM incubated for 24 hrs by annexin V FITC and propidium iodide staining based flow cytometry analysis (reference value: 80.9 %). It is filed as functional. The note with it: HCT-116, 24 h, read-out: Activity.
The test system of test [17] is HCT-116. As to the kind of experiment: Induction of apoptosis in human HCT116 cells assessed as necrotic cells at 9 uM incubated for 24 hrs by annexin V FITC and propidium iodide staining based flow cytometry analysis (reference value: 0.2 %). The test is classed as functional.
In test [18] the test system is HCT-116. Kind of test: Induction of cell cycle arrest in human HCT116 cells assessed as G2 phase at 0.33 uM incubated for 24 hrs by annexin V and propidium iodide staining based flow cytometry analysis (reference value: 22.11 %). The test is classed as functional. The method in brief: as §1
Test [19] has as its system HCT-116. As to the kind of experiment: Induction of cell cycle arrest in human HCT116 cells assessed as G1 phase at 1 uM incubated for 24 hrs by annexin V and propidium iodide staining based flow cytometry analysis (reference value: 61.81 %). The test is classed as functional. The method in brief:
as §1

Test [20] relates to HCT-116. As to the kind of experiment: Induction of cell cycle arrest in human HCT116 cells assessed as G2 phase at 9 uM incubated for 24 hrs by annexin V and propidium iodide staining based flow cytometry analysis (reference value: 22.11 %). The test is classed as functional. The procedure, abridged: as §1
Test [21] deals with HCT-116. As to the kind of experiment: Induction of apoptosis in human HCT116 cells assessed as viable cells at 1 uM incubated for 24 hrs by annexin V FITC and propidium iodide staining based flow cytometry analysis (reference value: 80.9 %). It is filed as functional. The note with it: HCT-116, 24 h, read-out: Activity.
Test [22] deals with HCT-116. As to the kind of experiment: Induction of apoptosis in human HCT116 cells assessed as late apoptotic cells at 9 uM incubated for 24 hrs by annexin V FITC and propidium iodide staining based flow cytometry analysis (reference value: 11 %). The test is classed as functional.
Test [23] deals with HCT-116. As to the kind of experiment: Induction of apoptosis in human HCT116 cells assessed as late apoptotic cells at 1 uM incubated for 24 hrs by annexin V FITC and propidium iodide staining based flow cytometry analysis (reference value: 11 %). The test is classed as functional.
In test [24] the test system is HCT-116. Kind of test: Induction of apoptosis in human HCT116 cells assessed as total apoptotic cells at 9 uM incubated for 24 hrs by annexin V FITC and propidium iodide staining based flow cytometry analysis (reference value: 18.9%). The test is classed as functional.
Test [25] concerns HCT-116. As to the kind of experiment: Induction of cell cycle arrest in human HCT116 cells assessed as G1 phase at 0.33 uM incubated for 24 hrs by annexin V and propidium iodide staining based flow cytometry analysis (reference value: 61.81 %). The test is classed as functional. The method in brief: as §1

The IC50 is the concentration that inhibits the measured activity by half.

On to `Cn1c(=O)c(=O)n(C2CCCC2)c2nc(N/N=C/c3ccccc3F)ncc21`, for which the 50% inhibitory concentration (IC50) is 31.2 µM with A549, 27.6 µM in the test on PC-3 and 20.7 µM with HCT-116 [1].

`Cn1c(=O)c(=O)n(C2CCCC2)c2nc(N/N=C/c3cc(C(F)(F)F)cc(C(F)(F)F)c3)ncc21`: the Activity in the test on HCT-116 [2] is 20%; in the test on HCT-116 [3] it was 16.56%; with HCT-116 [4], 10.2%; in the test with HCT-116 [5] it was 17.98%; in the test on HCT-116 [6] it was 0.2%; in the test on HCT-116 [7], 12.2%. The Activity in the test on HCT-116 [8] was 11.41%; in the test on HCT-116 [9], 0.5%; in the test with HCT-116 [11], 20.3%; with HCT-116 [13], 67.2%; in the test with HCT-116 [14] it was “Dose-dependent effect”; with HCT-116 [15], 10.3%. For the same compound, the Activity worked out at 0.4% in the test on HCT-116 [17]; 17.31% with HCT-116 [18]; 65.46% in the test with HCT-116 [19]; 21.39% in the test with HCT-116 [20]; 18% in the test with HCT-116 [22]; 11.1% in the test with HCT-116 [23]. Besides, the Activity with HCT-116 [24] was 38.3%; in the test with HCT-116 [25], 62.69%. Further, in the test on HCT-116 [10], the inhibition entry was “Dose-dependent effect”. In addition, the half-inhibitory concentration (IC50) worked out at 3.23 µM in the test with A549, 8.2 µM in the test with PC-3 and 4.36 µM in the test on HCT-116 [1]. In addition, the viability at 9 µM in the test with HCT-116 [12] worked out at 61.3%. Besides, in the test on HCT-116 [16], the viability at 3 µM is 77.4%. Besides, the viability at 1 µM with HCT-116 [21] was 78.1%.

With `CSc1ccc(/C=N/Nc2ncc3c(n2)n(C2CCCC2)c(=O)c(=O)n3C)cc1`, the IC50 was 14.1 µM with A549, 21 µM in the test with PC-3 and 9.01 µM in the test on HCT-116 [1].

On to `Cn1c(=O)c(=O)n(C2CCCC2)c2nc(N/N=C/c3ccc(F)cc3Cl)ncc21`, for which the IC50 is 11 µM in the test on A549, 15.2 µM in the test on PC-3 and 13.8 µM with HCT-116 [1].

Consider `Cn1c(=O)c(=O)n(C2CCCC2)c2nc(N/N=C/c3ccc(F)cc3Br)ncc21`, for which the IC50 was 6.59 µM in the test with A549, 9.25 µM in the test on PC-3 and 8.39 µM in the test on HCT-116 [1].

Consider `COc1ccc(/C=N/Nc2ncc3c(n2)n(C2CCCC2)c(=O)c(=O)n3C)c(OC)c1`, for which the 50% inhibitory concentration (IC50) in the test on A549, in the test with PC-3 and in the test on HCT-116 [1] was greater than 100 µM throughout.

Take `Cn1c(=O)c(=O)n(C2CCCC2)c2nc(N/N=C/c3ccc(S(C)(=O)=O)cc3)ncc21`: the 50% inhibitory concentration (IC50) in the test on A549 came to 84.5 µM; with PC-3 it was 26.6 µM; in the test with HCT-116 [1], 86.6 µM.

For the compound `Cc1cc(C)c(/C=N/Nc2ncc3c(n2)n(C2CCCC2)c(=O)c(=O)n3C)c(C)c1`, the 50% inhibitory concentration (IC50) in the test with A549 was determined as 12 µM; with PC-3, 13.9 µM; in the test on HCT-116 [1], 7.92 µM.

In the case of `Cn1c(=O)c(=O)n(C2CCCC2)c2nc(N/N=C/c3ccc(O)c(F)c3)ncc21`, the 50% inhibitory concentration (IC50) came to 97.8 µM in the test with A549, 85.2 µM with PC-3 and 59.3 µM in the test on HCT-116 [1].

Turning to `Cn1c(=O)c(=O)n(C2CCCC2)c2nc(N/N=C/c3ccc(F)c(Cl)c3)ncc21`, the values for the 50% inhibitory concentration (IC50) in the test on A549, in the test with PC-3 and in the test with HCT-116 [1] were 9.41 µM, 8.55 µM and 9.02 µM, respectively.

For the compound `Cn1c(=O)c(=O)n(C2CCCC2)c2nc(N/N=C/c3ccccc3Cl)ncc21`, the IC50 in the test with A549 is 9.86 µM; with PC-3 it was 16.3 µM; in the test on HCT-116 [1], 14 µM.

In the case of `Cn1c(=O)c(=O)n(C2CCCC2)c2nc(N/N=C/c3ccco3)ncc21`, the figures for the 50% inhibitory concentration (IC50) in the test with A549, with PC-3 and with HCT-116 [1] were greater than 100 µM, 72.2 µM and 78.7 µM, respectively.

`Cn1c(=O)c(=O)n(C2CCCC2)c2nc(N/N=C/c3ccc(OC(F)(F)F)cc3)ncc21`: the IC50 in the test on A549 was determined as 12.9 µM; with PC-3 it was 7.18 µM; in the test with HCT-116 [1], 6.15 µM.

With `COc1cccc(/C=N/Nc2ncc3c(n2)n(C2CCCC2)c(=O)c(=O)n3C)c1`, the IC50 is 27.4 µM with A549, 20.7 µM in the test with PC-3 and 45.8 µM in the test with HCT-116 [1].

For the origin of these results see ChEMBL document CHEMBL4622944 (Bioorg Med Chem Lett, 2020).
